NadD inh: inhibitors of S. aureus NadD, primary screen, biochemical, colorimetric, uHTS; Nicotinate-nucleotide adenylyltransferase NadD (Staphylococcus aureus N315); purified NadD enzyme, colorimetric absorbance read-out; inhibition, % at 20 µM; 360,000 tested, 0.78% active; AID 602399, 2012; in the data active = inhibition above about 26%
core dimer inh: inhibitors of HCV core protein dimerization, primary screen, biochemical, TR-FRET, high-throughput; TR-FRET GST/Flag-core106 dimerization, 1536-well; inhibition, % at 5 µM; 300,000 tested, 0.33% active; AID 1899, 2009;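 active = inhibition above the mean of all tested compounds plus 3 SD, set per screening campaign, cut at about 45% in these data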
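Assay system: tagged HCV core106 pair (GST and Flag); medium: KF-containing HEPES buffer, pH 7.45, DTT, CHAPS, BSA; also added: Eu donor and XL665 acceptor anti-tag antibodies; dosing: 5 µM single dose; timing: compound-protein-antibody incubation 4 h at 22.5 °C; signal: TR-FRET 671 and 617 nm emission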
Pemphigus Ab inh: inhibitors of pemphigus antibody binding to DSG3, primary screen, biochemical, bead-based, flow cytometry, scFv-GFP | 310,000 tested, 0.48% active | DSG3-coupled beads, scFv-anti-DSG3-GFP binding; active compounds read low | binding (percent of control), % at 10 µM | AID 588358, 2011;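 active = binding more than 3 SD below its plate's average and above zero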;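 also: hits lower antibody fragment binding to DSG3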
Rce1 inh: yeast Rce1p protease inhibitors, primary screen, biochemical, fluorescence, cell-free homogeneous. CAAX prenyl protease 2 (Saccharomyces cerevisiae (strain ATCC 204508 / S288c)), Q03530. yeast membranes, quenched prenylated peptide cleavage fluorescence. calls only. 290,000 tested, 0.27% active. AID 2563, 2010;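 active = fall in fluorescence gain of 50% or more versus controls, with final raw signal at or below 3038400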;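 also: plate controls were neutral control wells for no effect and wells lacking membranes for full effect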
Target sequence (Q03530 whole entry, looked up): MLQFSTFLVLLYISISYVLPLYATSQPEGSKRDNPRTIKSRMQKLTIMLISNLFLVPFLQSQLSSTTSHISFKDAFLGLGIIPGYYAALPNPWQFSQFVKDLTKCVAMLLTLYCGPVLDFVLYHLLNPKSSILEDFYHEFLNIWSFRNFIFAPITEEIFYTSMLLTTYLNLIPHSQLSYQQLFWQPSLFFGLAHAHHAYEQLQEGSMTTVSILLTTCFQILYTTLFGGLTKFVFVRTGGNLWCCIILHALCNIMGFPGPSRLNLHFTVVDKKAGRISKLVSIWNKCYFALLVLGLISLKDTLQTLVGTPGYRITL
Tb MetRS inh: T. brucei MetRS inhibitors, primary screen, biochemical, luminescence | purified T. brucei MetRS, ATP depletion, Kinase-Glo luminescence | inhibition, % at 11.9 µM | 360,000 tested, 0.4% active;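 active = inhibition above a per-plate cutoff of the control wells' mean inhibition plus 3 SD, cut at about 5.5% in these data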;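 also: 0% = DMSO wells median and 100% = median of wells with control inhibitor compound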
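Assay system: T. brucei methionyl-tRNA synthetase, purified | Medium: HEPES buffer with MgCl2, KCl, DTT, spermine, BSA, pyrophosphatase | Compound: 11.9 µM single point | Incubation: 15 min enzyme-compound preincubation, 2 h reaction, 10 min detection, 25 °C | Measured by: Kinase-Glo luciferase luminescence reporting remaining unconsumed ATP | Measure: % inhibition normalized to control-well medians | Replication: Singlicate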
NadD conf: inhibitors of S. aureus NadD, confirmation, biochemical, colorimetric, single concentration. 2,000 tested, 13% active. shares compounds with NadD inh. purified S. aureus NadD, colorimetric enzyme assay. inhibition, % at 20 µM; in the data active = inhibition mostly above about 42%, no sharp cut-off; inactive = mostly below about 42%
* = called active by the depositor; i = inactive; · = not tested or not shown. A selection: hits, their analogues and other compounds. The true share with any hit is near 1.9%.

SMILES | NadD inh | core dimer inh | Pemphigus Ab inh | Rce1 inh | Tb MetRS inh | NadD conf
Cc1ccc(CC(=O)CCc2ccccc2)cc1 | -6.3 | 2.9 | 99.8 | i | -0.3 | ·
COc1ccc(NS(=O)(=O)c2ccc(O)c(NC(=O)c3cc4c(C)nn(-c5ccc(F)cc5)c4s3)c2)cc1 | 47.0* | 42.7 | 100.3 | i | -0.3 | 40.0
CCOC(=O)C(Cc1ccnc2ccccc12)=NO | -0.2 | · | 115.3 | · | -0.1 | ·
Oc1ccc(C=Nc2cccc3ncccc23)c(O)c1 | 5.8 | -7.2 | · | i | 0.2 | ·
Cc1cc(-c2csc(NC(=O)c3ccc(C#N)cc3)n2)c(C)n1Cc1ccccc1 | 34.5* | 51.6* | · | i | 1.1 | 26.5
Cc1nc(SCc2nc3cc(Cl)c(F)cc3[nH]2)c2oc3ccccc3c2n1 | 36.6* | · | 101.9 | · | -0.3 | 4.1
O=C(N[C@H]1C/C=C\C[C@@H](CC(=O)N(CCO)Cc2ccccc2)C(=O)N[C@H](Cc2c[nH]c3ccccc23)COC1=O)OCC1c2ccccc2-c2ccccc21 | 35.7* | · | 96.0 | · | -0.4 | 25.1
COC(=O)c1cccc(CN2C(=O)SC(Nc3ccccc3)C2=O)c1 (configuration not stated) | 30.7* | -2.8 | 107.8 | i | 0.9 | -5.7
COc1ccccc1COc1ccc2c(C)c(CC(=O)O)c(=O)oc2c1C | -2.4 | 10.0 | 170.1 | i | -0.9 | ·
COc1ccc(C(=O)NC(=S)NNC(=O)c2ccc(NC(=O)C(C)C)cc2)cc1 | 9.0 | -2.3 | 94.7 | i | -0.5 | ·
COc1cc(/C=C2\SC(=O)N(Cc3ccc(F)cc3)C2=O)cc([N+](=O)[O-])c1O | 38.3* | · | 94.7 | · | 0.3 | 4.3
CCCCC1=CC2=CC(=O)C(C)(OC(=O)C3CCCC3)C(=O)C2=CO1 (configuration not stated) | 53.0* | 10.8 | 93.6 | i | -0.3 | 29.4
CC(C)(C)S(=O)(=O)N1Cc2cc(=O)n(Cc3ccccc3)c(CCO)c2[C@@H]1CCO | 1.5 | · | 115.9 | · | -0.9 | ·
O=C(O)c1cccc(S(=O)(=O)NCCc2ccccc2)c1 | 2.7 | -2.9 | 93.9 | i | -1.5 | ·
NC(CSC1(c2cccc3ccccc23)c2ccccc2-c2ccccc21)C(=O)O (configuration not stated) | 41.6* | · | 93.7 | · | -0.4 | 63.9*
FC(F)(F)c1nnc(-c2ccccc2)nc1Sc1ccc(Cl)cc1 | 32.8* | -1.1 | · | i | -0.2 | -2.9
O=C(O)c1nn(Cc2ncc(-c3cccc(Cl)c3)o2)c(=O)c2ccccc12 | 33.6* | -12.0 | 97.8 | i | 1.1 | 16.4
COc1ccc(NC(=O)CSc2nnc(Cc3cccn3C)n2-c2ccc(F)cc2)cc1OC | 0.8 | 0.8 | 110.9 | i | -0.6 | ·
N#Cc1ccc[n+](CC(=O)c2ccc(NC(=O)c3ccccc3)cc2)c1 | 14.0 | 5.3 | 97.0 | i | -0.3 | ·
Cc1ccc(CC2CC(=O)N(c3ccncc3)C2=O)cc1 (configuration not stated) | 5.1 | 2.0 | 99.9 | i | -1.6 | ·
CC(C)c1ccc(NC(=O)CSc2nc3ccsc3c(=O)n2Cc2ccc(C(=O)O)cc2)cc1 | 31.6* | 13.8 | · | i | -0.1 | 45.9
Oc1ccc(Nc2nc(-c3cccs3)cs2)cc1 | 33.3* | 40.2 | 92.0 | i | 0.1 | 61.7*
Cc1sc2ncnc(N3CCC(C(=O)Nc4nnc(SCc5ccccc5F)s4)CC3)c2c1C | 46.7* | 11.6 | 98.7 | i | -0.3 | 3.8
CCOC(=O)C1Nc2ccc(C)cc2C2C=CCC12 (configuration not stated) | -0.2 | 38.1 | 110.2 | i | -0.3 | ·
COc1cc(/C=N\Nc2nc3ccccc3[nH]2)cc(OC)c1OC | -12.3 | -27.6 | · | i | 5.2 | ·

Source: PubChem BioAssay
